Several values for one entry are separate records, joined by “and”; a condition that tells them apart may be missing. Identical values can stand only once.
Key:
CYP2C9 [1] = target: T1, CYP2C9 (Homo sapiens, UniProt P11712); test: Drug metabolism in human liver microsomes assessed as CYP2C9-mediated metabolism by measuring parent compound remaining at 10 pmol/ml after 60 mins in presence of NADPH by LC-MS/MS analysis; format: ADME; conditions: read-out: Stability
CYP2C9 [2] = target: T1, CYP2C9; test: Drug metabolism in human liver microsomes assessed as CYP2C9-mediated metabolism by measuring compound half life at 10 pmol/ml preincubated for 10 mins followed by NADPH addition measured after 10 mins by LC-MS/MS analysis; format: ADME
Cytochrome P450 2C9 [3] = target: T2, Cytochrome P450 2C9 (Homo sapiens, UniProt P11712); test: Drug metabolism in human liver microsomes assessed as CYP2C9-mediated metabolism by measuring compound intrinsic clearance at 10 pmol/ml preincubated for 10 mins followed by NADPH addition measured after 10 mins by LC-MS/MS analysis; format: ADME
CYP2C9 [4] = target: T1, CYP2C9; test: Drug metabolism in human liver microsomes assessed as CYP2C9-mediated metabolism by measuring parent compound remaining at 10 pmol/ml after 60 mins in absence of NADPH by LC-MS/MS analysis; format: ADME; conditions: read-out: Stability
Cytochrome P450 2C9 [5] = target: T2, Cytochrome P450 2C9; test: (§1) Drug metabolism in human liver microsomes assessed as CYP2C9-mediated metabolism by measuring parent compound remaining at 250 pmol/ml after 60 mins in absence of NADPH by LC-MS/MS analysis; format: ADME; conditions: microsomes, 1 h
CYP2C9 [6] = target: T1, CYP2C9; test: as §1; format: ADME; conditions: liver microsomes, read-out: Stability
Plasma [7] = test: Drug metabolism in Sprague-Dawley rat plasma assessed as (-)-Lesinurad formation at 10 mg/kg, po administered as single dose via gavage by LC-MS/MS analysis; format: ADME, organism-based; conditions: in vivo
Cytochrome P450 2C19 = Cytochrome P450 2C19 (Homo sapiens, UniProt P33261); test: Inhibition of CYP2C19 (unknown origin); format: ADME
Cytochrome P450 2C9 [8] = target: T2, Cytochrome P450 2C9; test: Drug metabolism in human liver microsomes assessed as CYP2C9-mediated metabolism by measuring compound intrinsic clearance at 250 pmol/ml preincubated for 10 mins followed by NADPH addition measured after 10 mins by LC-MS/MS analysis; format: ADME
[9] = Stability of the compound in DMSO at 80 degC for 4 days; format: physicochemical; conditions: 96 h
[10] = Drug level in cynomolgus monkey urine at 2 mg/kg, iv administered as single bolus dose measured at 24 hrs post dose by LC-MS/MS analysis; format: ADME, organism-based, Macaca fascicularis; conditions: read-out: Drug uptake
In short: (§2)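 Male cynomolgus monkeys received a single 2 mg/kg IV or 10 mg/kg PO dose. Plasma and urine were collected over time periods, and the two atropisomers were quantified separately. Urine values are the mean concentration over 0-24 h. Data are mean±SD, n=3.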

Plasma [11] = test: Drug metabolism in Sprague-Dawley rat plasma assessed as (+)-Lesinurad formation at 2 mg/kg, iv administered as single bolus dose by LC-MS/MS analysis; format: ADME, organism-based; conditions: in vivo
[12] = target: Voltage-gated inwardly rectifying potassium channel KCNH2 (Homo sapiens, UniProt Q12809); test: Inhibition of human ERG
[13] = Drug recovery in cynomolgus monkey urine at 10 mg/kg, po administered as single dose via gavage measured at 24 hrs post dose by LC-MS/MS analysis; format: ADME, organism-based, Macaca fascicularis; conditions: read-out: Drug recovery; in short: as §2
[14] = Drug recovery in cynomolgus monkey urine at 2 mg/kg, iv administered as single bolus dose measured at 24 hrs post dose by LC-MS/MS analysis; format: ADME, organism-based, Macaca fascicularis; conditions: read-out: Drug recovery; in short: as §2
[15] = Stability of the compound in ethanol at 37 degC for 4 days; format: physicochemical; conditions: 96 h
Plasma [16] = test: Drug metabolism in Sprague-Dawley rat plasma assessed as (-)-Lesinurad formation at 2 mg/kg, iv administered as single bolus dose by LC-MS/MS analysis; format: ADME, organism-based; conditions: in vivo
[17] = Apparent permeability from apical to basolateral side in MDCK cells expressing MDR1; format: ADME, cell-based, Canis lupus familiaris; conditions: dog
[18] = Drug metabolism in cynomolgus monkey assessed as (+)-Lesinurad level in urine at 2 mg/kg, iv administered as single bolus dose measured at 24 hrs post dose by LC-MS/MS analysis; format: ADME, organism-based, Macaca fascicularis; conditions: in vivo, read-out: Drug metabolism; in short: as §2
Cynomolgus monkey [19] = test: AUC (0 to infinity) in cynomolgus monkey at 10 mg/kg, po administered as single dose via gavage by LC-MS/MS analysis; format: ADME, organism-based, Macaca fascicularis; design: dose 10 mg/kg, route oral, time infinity; conditions: in vivo
Cytochrome P450 2C9 [20] = target: T2, Cytochrome P450 2C9; test: Inhibition of CYP2C9 (unknown origin); format: ADME
[21] = Drug metabolism in cynomolgus monkey assessed as (-)-Lesinurad level in urine at 2 mg/kg, iv administered as single bolus dose measured at 24 hrs post dose by LC-MS/MS analysis; format: ADME, organism-based, Macaca fascicularis; conditions: in vivo; in short: as §2
[22] = Stability of the compound in solid state assessed as compound purity after 80 days; format: physicochemical; conditions: 1920 h
Cynomolgus monkey [23] = test: (§3) AUC (0 to infinity) in cynomolgus monkey at 2 mg/kg, iv administered as single bolus dose by LC-MS/MS analysis; format: ADME, organism-based, Macaca fascicularis; design: dose 2 mg/kg, time infinity, route intravenous; conditions: in vivo
[24] = as §3; format: ADME, organism-based, Macaca fascicularis; design: dose 2 mg/kg, time infinity, route intravenous; conditions: in vivo
Cytochrome P450 2C9 [25] = target: T2, Cytochrome P450 2C9; test: Drug metabolism in human liver microsomes assessed as CYP2C9-mediated mono-oxidative metabolite formation at 250 pmol/ml preincubated for 10 mins followed by NADPH addition measured after 10 mins by LC-MS/MS analysis; format: ADME; conditions: 0.25 µM
Cytochrome P450 2C9 [26] = target: T2, Cytochrome P450 2C9; test: (§4) Drug metabolism in human liver microsomes assessed as CYP2C9-mediated metabolism by measuring parent compound remaining at 250 pmol/ml after 60 mins in presence of NADPH by LC-MS/MS analysis; format: ADME; conditions: microsomes, 1 h
CYP2C9 [27] = target: T1, CYP2C9; test: as §4; format: ADME; conditions: liver microsomes, read-out: Stability
Plasma [28] = test: Drug metabolism in Sprague-Dawley rat plasma assessed as (+)-Lesinurad formation at 10 mg/kg, po administered as single dose via gavage by LC-MS/MS analysis; format: ADME, organism-based; conditions: in vivo
[29] = Apparent plasma clearance in cynomolgus monkey at 2 mg/kg, iv administered as single bolus dose by LC-MS/MS analysis; format: ADME, organism-based, Macaca fascicularis; conditions: read-out: CL(app); in short: as §2
Plasma [30] = test: Stability in Sprague-Dawley rat plasma at 37 degC up to 2 hrs; format: ADME, cell-free
[31] = Drug level in cynomolgus monkey urine at 10 mg/kg, po administered as single dose via gavage measured at 24 hrs post dose by LC-MS/MS analysis; format: ADME, organism-based, Macaca fascicularis; conditions: in vivo, read-out: Drug uptake; in short: as §2
Cytochrome P450 2D6 = Cytochrome P450 2D6 (Homo sapiens, UniProt P10635); test: Inhibition of CYP2D6 (unknown origin); format: ADME
[32] = Stability of the compound in solid state assessed as racemization after 80 days; format: physicochemical; conditions: 1920 h
[33] = Drug metabolism in cynomolgus monkey assessed as (-)-Lesinurad level in urine at 10 mg/kg, po administered as single dose via gavage measured at 24 hrs post dose by LC-MS/MS analysis; format: ADME, organism-based, Macaca fascicularis; conditions: in vivo, read-out: Drug metabolism; in short: as §2
Cytochrome P450 3A4 = Cytochrome P450 3A4 (Homo sapiens, UniProt P08684); test: Inhibition of CYP3A4 (unknown origin); format: ADME
Cytochrome P450 1A2 = target: T3, Cytochrome P450 1A2 (Homo sapiens, UniProt P05177); test: Inhibition of CYP1A2 (unknown origin); format: ADME
T3 sequence (P05177 whole entry): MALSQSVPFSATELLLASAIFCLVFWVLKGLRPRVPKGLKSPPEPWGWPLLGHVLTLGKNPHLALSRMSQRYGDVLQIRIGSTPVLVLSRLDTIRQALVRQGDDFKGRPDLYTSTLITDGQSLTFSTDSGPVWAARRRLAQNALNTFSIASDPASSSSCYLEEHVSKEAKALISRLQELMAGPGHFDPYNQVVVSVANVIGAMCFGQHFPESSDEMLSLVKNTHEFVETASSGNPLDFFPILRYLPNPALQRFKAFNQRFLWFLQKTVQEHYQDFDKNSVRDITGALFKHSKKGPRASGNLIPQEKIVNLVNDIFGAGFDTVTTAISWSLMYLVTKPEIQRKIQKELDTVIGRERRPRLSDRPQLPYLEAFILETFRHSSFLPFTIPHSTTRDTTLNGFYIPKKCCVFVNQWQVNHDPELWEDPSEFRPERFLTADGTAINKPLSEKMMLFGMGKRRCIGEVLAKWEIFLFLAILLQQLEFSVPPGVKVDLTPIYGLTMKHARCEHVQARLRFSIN

[34] = Drug metabolism in cynomolgus monkey assessed as (+)-Lesinurad level in urine at 10 mg/kg, po administered as single dose via gavage measured at 24 hrs post dose by LC-MS/MS analysis; format: ADME, organism-based, Macaca fascicularis; conditions: in vivo, read-out: Drug metabolism; in short: as §2
Cytochrome P450 2C9 [35] = target: T2, Cytochrome P450 2C9; test: (§5) Drug metabolism in human liver microsomes assessed as CYP2C9-mediated metabolism by measuring compound half life at 250 pmol/ml preincubated for 10 mins followed by NADPH addition measured after 10 mins by LC-MS/MS analysis; format: ADME; conditions: microsomes, 10 min
CYP2C9 [36] = target: T1, CYP2C9; test: as §5; format: ADME; conditions: liver microsomes
Plasma [37] = test: Stability in human plasma at 37 degC up to 2 hrs; format: ADME, cell-free
[38] = Apparent permeability from basolateral to apical side in MDCK cells expressing MDR1; format: ADME, cell-based, Canis lupus familiaris; conditions: dog

Sequence of Cytochrome P450 2D6 (P10635 whole entry): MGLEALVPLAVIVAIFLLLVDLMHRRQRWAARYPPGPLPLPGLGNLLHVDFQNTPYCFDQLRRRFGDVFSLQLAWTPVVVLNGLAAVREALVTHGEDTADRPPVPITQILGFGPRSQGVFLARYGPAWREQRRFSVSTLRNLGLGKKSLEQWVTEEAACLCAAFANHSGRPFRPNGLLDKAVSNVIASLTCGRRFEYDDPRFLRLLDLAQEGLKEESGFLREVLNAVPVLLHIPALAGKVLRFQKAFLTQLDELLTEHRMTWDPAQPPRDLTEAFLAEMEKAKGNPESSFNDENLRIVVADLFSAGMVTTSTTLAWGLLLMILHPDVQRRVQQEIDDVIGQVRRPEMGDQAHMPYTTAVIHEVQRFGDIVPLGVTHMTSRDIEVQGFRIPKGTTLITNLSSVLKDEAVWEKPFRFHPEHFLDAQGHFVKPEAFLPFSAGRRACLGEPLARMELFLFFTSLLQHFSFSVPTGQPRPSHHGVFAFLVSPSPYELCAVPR
T2 sequence (P11712 whole entry): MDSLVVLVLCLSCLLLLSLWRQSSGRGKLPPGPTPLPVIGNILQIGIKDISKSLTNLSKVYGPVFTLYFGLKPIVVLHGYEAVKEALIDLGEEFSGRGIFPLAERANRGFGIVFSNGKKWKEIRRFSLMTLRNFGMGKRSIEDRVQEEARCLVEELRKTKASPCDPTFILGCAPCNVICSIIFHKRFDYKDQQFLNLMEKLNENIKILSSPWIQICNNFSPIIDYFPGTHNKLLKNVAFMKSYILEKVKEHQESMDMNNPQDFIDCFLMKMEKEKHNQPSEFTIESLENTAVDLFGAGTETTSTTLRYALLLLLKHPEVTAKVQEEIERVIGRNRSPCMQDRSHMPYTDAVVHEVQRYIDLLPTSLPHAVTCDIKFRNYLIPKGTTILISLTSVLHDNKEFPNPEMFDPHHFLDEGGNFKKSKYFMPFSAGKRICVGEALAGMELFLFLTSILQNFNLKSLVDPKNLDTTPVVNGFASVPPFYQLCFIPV
T1 sequence (P11712 whole entry): as above
Sequence of Voltage-gated inwardly rectifying potassium channel KCNH2 (Q12809 whole entry): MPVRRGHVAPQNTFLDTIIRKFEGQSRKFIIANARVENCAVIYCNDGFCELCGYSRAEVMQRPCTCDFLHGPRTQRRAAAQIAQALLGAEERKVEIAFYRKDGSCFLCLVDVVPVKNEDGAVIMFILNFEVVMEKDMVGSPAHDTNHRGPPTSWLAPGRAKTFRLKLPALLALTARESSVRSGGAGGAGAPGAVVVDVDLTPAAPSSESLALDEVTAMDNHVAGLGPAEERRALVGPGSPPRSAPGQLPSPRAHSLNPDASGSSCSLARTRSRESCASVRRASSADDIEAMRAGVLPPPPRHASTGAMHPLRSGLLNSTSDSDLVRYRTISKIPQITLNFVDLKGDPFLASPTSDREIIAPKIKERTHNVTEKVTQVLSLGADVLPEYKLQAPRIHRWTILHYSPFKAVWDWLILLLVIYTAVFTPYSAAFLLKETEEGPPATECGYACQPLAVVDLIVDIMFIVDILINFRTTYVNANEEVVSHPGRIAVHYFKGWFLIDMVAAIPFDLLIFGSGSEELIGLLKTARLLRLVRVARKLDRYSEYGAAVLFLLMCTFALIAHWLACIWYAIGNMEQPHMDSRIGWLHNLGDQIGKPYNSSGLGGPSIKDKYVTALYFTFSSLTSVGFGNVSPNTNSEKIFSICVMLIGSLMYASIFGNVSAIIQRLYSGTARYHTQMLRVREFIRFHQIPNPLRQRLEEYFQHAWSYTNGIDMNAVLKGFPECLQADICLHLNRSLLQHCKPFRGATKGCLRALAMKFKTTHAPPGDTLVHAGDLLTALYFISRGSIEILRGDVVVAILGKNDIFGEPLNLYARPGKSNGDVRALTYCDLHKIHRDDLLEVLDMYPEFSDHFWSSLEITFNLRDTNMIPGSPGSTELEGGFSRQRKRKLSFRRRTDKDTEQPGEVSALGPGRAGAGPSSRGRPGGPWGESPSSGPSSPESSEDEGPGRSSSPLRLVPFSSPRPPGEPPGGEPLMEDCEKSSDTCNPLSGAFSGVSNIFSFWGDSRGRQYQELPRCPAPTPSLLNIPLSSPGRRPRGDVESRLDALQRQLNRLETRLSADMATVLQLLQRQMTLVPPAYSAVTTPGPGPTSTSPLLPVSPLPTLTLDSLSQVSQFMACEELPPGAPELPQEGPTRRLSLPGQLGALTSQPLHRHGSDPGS
Sequence of Cytochrome P450 2C19 (P33261 whole entry): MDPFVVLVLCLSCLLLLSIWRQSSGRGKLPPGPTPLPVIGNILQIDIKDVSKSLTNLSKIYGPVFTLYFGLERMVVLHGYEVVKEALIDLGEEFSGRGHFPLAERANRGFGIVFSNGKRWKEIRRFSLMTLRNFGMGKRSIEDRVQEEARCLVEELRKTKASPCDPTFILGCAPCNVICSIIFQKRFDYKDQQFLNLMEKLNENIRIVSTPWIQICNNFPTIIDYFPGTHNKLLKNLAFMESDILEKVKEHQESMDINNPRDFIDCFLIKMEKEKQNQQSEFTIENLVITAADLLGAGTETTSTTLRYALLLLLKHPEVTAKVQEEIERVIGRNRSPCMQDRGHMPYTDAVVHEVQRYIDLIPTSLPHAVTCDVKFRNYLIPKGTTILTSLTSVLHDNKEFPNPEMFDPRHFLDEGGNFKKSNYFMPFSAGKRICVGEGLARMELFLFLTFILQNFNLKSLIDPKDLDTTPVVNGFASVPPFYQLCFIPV
Sequence of Cytochrome P450 3A4 (P08684 whole entry): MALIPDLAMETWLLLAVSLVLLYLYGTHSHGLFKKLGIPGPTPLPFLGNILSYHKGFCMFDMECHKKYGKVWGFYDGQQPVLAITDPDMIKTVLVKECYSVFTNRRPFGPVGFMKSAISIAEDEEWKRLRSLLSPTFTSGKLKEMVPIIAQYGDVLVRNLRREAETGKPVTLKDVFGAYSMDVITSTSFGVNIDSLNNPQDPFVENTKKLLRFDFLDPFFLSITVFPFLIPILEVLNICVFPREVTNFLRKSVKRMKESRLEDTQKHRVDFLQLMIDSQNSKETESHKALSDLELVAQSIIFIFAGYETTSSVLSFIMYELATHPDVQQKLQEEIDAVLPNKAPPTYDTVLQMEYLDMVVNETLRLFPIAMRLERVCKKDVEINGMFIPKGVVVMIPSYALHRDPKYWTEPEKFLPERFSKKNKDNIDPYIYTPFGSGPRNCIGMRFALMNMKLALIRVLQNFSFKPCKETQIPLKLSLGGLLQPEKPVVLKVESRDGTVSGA

Work on `O=C(O)Cc1ccccc1Nc1c(Cl)cccc1Cl` [DICLOFENAC] yielded a remaining at 1 h, 10 pmol/ml (CYP2C9 [1]) of 3.3%, a half-life at 10 pmol/ml (CYP2C9 [2]) of 0.205 h and a CLint (Cytochrome P450 2C9 [3]) of 5.6 µL/min/pmol. The remaining at 1 h, 10 pmol/ml (CYP2C9 [4]) was 112%.
In the case of `O=C(O)CSc1nnc(Br)n1-c1ccc(C2CC2)c2ccccc12` [LESINURAD], the Stability (Cytochrome P450 2C9 [5]) is reported as 108.9%, the remaining at 1 h, 250 pmol/ml (CYP2C9 [6]) is reported as 110% and the Drug metabolism (Plasma [7]) is reported as “Metabolite_Notdetected”. For the same molecule, the IC50 (Cytochrome P450 2C19) was 61.7 µM and 10.6 µM and 10.8 µM, the CLH (Cytochrome P450 2C9 [8]) was 0.04 µL/min/pmol and < 0.02 µL/min/pmol and the Stability [9] was “Stable”. The concentration ([10]; in vivo, 24 h) was 15.7 µM, the concentration at 24 h ([10]; urine) was 16.3 µM and the Drug metabolism (Plasma [11]) was “Metabolite_Notdetected”. It also gave an IC50 [12] greater than 30 µM, a dose excreted at 24 h [13] of 20% and a dose excreted at 24 h [14] of 20%. For the same molecule, the Stability [15] was “Stable”, the Drug metabolism (Plasma [16]) was “Metabolite_Notdetected” and the Papp A→B ([17]; MDCK-MDR1) was 13.4 nm/s. The Papp ([17]; mdck) was 1.29 ucm/s and 1.26 ucm/s, the concentration [18] was 2.8 µM and the AUC (Cynomolgus monkey [19]) was 83.9 µM·h and 37.3 µM·h. For the same molecule, the IC50 (Cytochrome P450 2C9 [20]) was > 100 µM and 78.7 µM and 31.2 µM, the Drug metabolism [21] was 5.4 µM and the Stability [22] was “Stable”. For the same molecule, the AUC (Cynomolgus monkey [23]) was 19.2 µM·h, the AUC(0-inf) [24] was 26.7 µM·h and the Drug metabolism (Cytochrome P450 2C9 [25]) was “Metabolite_Detected”. The Stability (Cytochrome P450 2C9 [26]) was 74.9%, the remaining at 1 h, 250 pmol/ml (CYP2C9 [27]) was 61.8% and the Drug metabolism (Plasma [28]) was “Metabolite_Notdetected”. For the same molecule, the clearance [29] was 0.198 L/h/kg, the Stability (Plasma [30]) was “Stable” and the concentration [31] was 120 µM and 47.8 µM. The IC50 (Cytochrome P450 2D6) was 32.6 µM and 92.1 µM and > 100 µM, the Stability [32] was “Stable” and the concentration [33] was 153 µM. The IC50 (Cytochrome P450 3A4) was 74.4 µM and 32.4 µM and 31 µM, the IC50 (Cytochrome P450 1A2) was 17.3 µM and 39.3 µM and 21.9 µM and the concentration [34] was 38 µM. For the same molecule, the t1/2 (Cytochrome P450 2C9 [35]) was greater than 2.42 h, the half-life at 250 pmol/ml (CYP2C9 [36]) was 1.5 h and the Stability (Plasma [37]) was “Stable”. The Papp B→A ([38]; MDCK-MDR1) was 19.8 nm/s and the Papp ([38]; mdck) was 1.84 ucm/s and 1.62 ucm/s.

— ChEMBL document CHEMBL4000255, “Discovery and Assessment of Atropisomers of (±)-Lesinurad” (ACS Med Chem Lett, 2017)
